Measurements: ChEMBL document CHEMBL1938284, “Synthesis and biological activity of novel organoselenium derivatives targeting multiple kinases and capable of inhibiting cancer progression to metastases” (Eur J Med Chem, 2012)

Columns and labels:
[1] = biological target: Epithelial discoidin domain-containing receptor 1 (Homo sapiens) (UniProt Q08345); assay: Inhibition of DDR1 at 1 uM
[2] = biological target: Aurora kinase B (Homo sapiens) (UniProt Q96GD4); assay: Inhibition of Aurora B at 1 uM
Aurora kinase B (Homo sapiens), sequence (Q96GD4 whole entry): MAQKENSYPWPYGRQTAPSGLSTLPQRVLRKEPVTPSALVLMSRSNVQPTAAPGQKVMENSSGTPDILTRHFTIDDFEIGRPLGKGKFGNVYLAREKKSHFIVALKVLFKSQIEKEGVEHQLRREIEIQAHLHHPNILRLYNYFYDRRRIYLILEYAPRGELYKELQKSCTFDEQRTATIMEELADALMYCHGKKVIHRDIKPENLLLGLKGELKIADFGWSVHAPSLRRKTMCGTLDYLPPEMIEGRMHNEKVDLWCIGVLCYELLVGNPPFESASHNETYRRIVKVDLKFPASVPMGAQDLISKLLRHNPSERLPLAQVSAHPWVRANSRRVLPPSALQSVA

[3] = biological target: Receptor tyrosine-protein kinase erbB-2 (Homo sapiens) (UniProt P04626); assay: Inhibition of HER2 at 1 uM
[4] = biological target: Serine/threonine-protein kinase pim-1 (Homo sapiens) (UniProt P11309); assay: Inhibition of PIM1 at 1 uM
[5] = biological target: Tyrosine-protein kinase Yes (Homo sapiens) (UniProt P07947); assay: Inhibition of YES1 at 1 uM
[6] = Antiinvasive activity in human MDA231 cells at 10 uM after 48 hrs by Matrigel matrix assay; format: functional, MDA-MB-231
How it was run: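 Serum-starved MDA-231 cells (30,000) placed with or without compound (10 μM) in the upper compartment of 8-µm Matrigel-coated Boyden chambers. Lower compartment held DMEM 0.2% BSA with 10% serum. Invasion ran 48 h, then invaded cells were fixed, stained and counted under a 40× objective. DMSO normalized to 0% inhibition. Mean ± SD, five experiments.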

[7] = Antiproliferative activity against human MDA231 cells after 72 hrs by MTT assay; format: functional, cell-based; settings: MDA-MB-231, 72 h
How it was run: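 MTT read-out on MDA-231 cells. 1×10^3 exponentially growing cells seeded and incubated 24, 48 and 72 h. Medium replaced with 1 mg/mL MTT for 3–4 h at 37 °C.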

[8] = biological target: Hepatocyte growth factor receptor (Homo sapiens) (UniProt P08581); assay: Inhibition of MET at 1 uM
Hepatocyte growth factor receptor (Homo sapiens), sequence (P08581 whole entry): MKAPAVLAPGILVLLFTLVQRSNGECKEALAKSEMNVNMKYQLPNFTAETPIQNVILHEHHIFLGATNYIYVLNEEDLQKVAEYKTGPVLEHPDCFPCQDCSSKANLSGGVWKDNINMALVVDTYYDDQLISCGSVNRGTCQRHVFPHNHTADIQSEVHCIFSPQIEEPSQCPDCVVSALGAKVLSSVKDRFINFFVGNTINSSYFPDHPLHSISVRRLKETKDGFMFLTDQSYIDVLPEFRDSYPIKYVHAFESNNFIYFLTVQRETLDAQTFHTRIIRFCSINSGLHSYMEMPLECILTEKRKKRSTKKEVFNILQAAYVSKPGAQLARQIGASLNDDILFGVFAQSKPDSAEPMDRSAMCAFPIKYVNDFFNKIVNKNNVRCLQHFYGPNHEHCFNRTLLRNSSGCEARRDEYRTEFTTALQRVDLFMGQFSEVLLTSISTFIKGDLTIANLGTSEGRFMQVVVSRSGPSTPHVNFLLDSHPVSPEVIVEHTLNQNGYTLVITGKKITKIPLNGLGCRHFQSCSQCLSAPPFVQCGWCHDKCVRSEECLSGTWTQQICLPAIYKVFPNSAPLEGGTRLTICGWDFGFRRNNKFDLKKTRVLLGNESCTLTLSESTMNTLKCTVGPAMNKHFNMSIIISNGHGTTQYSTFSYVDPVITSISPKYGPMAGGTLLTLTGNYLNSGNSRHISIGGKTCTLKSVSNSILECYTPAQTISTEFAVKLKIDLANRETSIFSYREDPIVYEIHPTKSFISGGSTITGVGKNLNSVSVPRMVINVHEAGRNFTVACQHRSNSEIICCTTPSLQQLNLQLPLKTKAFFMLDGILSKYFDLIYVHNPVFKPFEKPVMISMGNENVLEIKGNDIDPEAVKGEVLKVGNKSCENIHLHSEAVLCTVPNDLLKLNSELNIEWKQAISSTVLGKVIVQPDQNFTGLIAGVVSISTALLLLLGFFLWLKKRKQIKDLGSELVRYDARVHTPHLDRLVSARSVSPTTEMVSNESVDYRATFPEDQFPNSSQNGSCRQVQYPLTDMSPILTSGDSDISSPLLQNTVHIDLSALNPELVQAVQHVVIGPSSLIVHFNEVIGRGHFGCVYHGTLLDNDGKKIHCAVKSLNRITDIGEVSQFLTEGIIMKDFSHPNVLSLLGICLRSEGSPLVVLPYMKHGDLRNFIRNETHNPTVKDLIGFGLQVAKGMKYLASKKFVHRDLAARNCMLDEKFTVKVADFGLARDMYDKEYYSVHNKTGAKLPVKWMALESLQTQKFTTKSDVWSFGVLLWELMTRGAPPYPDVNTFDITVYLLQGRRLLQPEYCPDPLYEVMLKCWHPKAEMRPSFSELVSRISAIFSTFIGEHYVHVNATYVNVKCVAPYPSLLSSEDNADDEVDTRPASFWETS

[9] = biological target: Tyrosine-protein kinase Lyn (Homo sapiens) (UniProt P07948); assay: Inhibition of LYN at 1 uM
Tyrosine-protein kinase Lyn (Homo sapiens), sequence (P07948 2-512 limits assumed): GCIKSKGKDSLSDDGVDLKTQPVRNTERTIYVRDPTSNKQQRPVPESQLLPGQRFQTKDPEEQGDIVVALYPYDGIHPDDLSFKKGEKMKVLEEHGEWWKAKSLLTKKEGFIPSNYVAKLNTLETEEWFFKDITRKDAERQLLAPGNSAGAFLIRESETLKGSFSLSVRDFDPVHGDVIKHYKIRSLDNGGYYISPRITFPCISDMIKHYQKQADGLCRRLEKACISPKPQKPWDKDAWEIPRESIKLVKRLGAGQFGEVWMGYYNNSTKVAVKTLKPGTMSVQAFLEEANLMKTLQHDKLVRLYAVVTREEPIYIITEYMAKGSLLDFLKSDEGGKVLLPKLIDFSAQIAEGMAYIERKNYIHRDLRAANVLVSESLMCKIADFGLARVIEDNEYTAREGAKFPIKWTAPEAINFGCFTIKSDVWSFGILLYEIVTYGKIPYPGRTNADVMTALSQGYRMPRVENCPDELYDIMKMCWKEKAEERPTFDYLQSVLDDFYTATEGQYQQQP

[10] = biological target: Tyrosine-protein kinase receptor Tie-1 (Homo sapiens) (UniProt P35590); assay: Inhibition of TIE1 at 1 uM
Tyrosine-protein kinase receptor Tie-1 (Homo sapiens), sequence (P35590 whole entry): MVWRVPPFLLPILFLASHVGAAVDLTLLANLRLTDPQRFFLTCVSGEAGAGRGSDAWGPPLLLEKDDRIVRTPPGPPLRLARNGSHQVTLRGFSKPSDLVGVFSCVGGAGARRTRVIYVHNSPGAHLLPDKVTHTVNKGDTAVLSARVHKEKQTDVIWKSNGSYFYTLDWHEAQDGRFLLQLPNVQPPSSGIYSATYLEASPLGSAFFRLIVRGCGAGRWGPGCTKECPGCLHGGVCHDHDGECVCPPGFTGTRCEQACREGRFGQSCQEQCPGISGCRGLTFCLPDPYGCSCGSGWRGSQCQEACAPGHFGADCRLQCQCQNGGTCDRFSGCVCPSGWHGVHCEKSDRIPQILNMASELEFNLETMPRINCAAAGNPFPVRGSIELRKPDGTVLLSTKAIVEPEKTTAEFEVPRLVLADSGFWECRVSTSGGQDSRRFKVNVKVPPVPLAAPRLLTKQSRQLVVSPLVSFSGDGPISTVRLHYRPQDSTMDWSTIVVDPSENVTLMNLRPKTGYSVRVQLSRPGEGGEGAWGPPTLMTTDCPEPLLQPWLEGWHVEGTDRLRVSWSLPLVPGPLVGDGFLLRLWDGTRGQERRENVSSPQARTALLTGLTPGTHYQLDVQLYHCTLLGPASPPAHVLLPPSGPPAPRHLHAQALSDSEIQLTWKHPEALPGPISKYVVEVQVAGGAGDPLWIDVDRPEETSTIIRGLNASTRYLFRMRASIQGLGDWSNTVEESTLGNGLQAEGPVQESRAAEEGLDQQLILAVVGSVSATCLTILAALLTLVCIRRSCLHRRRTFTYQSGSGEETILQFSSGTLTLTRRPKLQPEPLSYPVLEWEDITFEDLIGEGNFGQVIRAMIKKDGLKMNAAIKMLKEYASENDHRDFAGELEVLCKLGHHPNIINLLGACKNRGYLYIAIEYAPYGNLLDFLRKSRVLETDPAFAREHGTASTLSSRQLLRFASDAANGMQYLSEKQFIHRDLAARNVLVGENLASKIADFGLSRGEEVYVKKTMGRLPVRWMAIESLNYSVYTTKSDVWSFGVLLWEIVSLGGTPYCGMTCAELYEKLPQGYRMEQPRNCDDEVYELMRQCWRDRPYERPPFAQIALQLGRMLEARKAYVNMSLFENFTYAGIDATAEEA

[11] = biological target: Fibroblast growth factor receptor 1 (Homo sapiens) (UniProt P11362); assay: Inhibition of FGFR1 at 1 uM
Fibroblast growth factor receptor 1 (Homo sapiens), sequence (P11362 22-822 limits assumed): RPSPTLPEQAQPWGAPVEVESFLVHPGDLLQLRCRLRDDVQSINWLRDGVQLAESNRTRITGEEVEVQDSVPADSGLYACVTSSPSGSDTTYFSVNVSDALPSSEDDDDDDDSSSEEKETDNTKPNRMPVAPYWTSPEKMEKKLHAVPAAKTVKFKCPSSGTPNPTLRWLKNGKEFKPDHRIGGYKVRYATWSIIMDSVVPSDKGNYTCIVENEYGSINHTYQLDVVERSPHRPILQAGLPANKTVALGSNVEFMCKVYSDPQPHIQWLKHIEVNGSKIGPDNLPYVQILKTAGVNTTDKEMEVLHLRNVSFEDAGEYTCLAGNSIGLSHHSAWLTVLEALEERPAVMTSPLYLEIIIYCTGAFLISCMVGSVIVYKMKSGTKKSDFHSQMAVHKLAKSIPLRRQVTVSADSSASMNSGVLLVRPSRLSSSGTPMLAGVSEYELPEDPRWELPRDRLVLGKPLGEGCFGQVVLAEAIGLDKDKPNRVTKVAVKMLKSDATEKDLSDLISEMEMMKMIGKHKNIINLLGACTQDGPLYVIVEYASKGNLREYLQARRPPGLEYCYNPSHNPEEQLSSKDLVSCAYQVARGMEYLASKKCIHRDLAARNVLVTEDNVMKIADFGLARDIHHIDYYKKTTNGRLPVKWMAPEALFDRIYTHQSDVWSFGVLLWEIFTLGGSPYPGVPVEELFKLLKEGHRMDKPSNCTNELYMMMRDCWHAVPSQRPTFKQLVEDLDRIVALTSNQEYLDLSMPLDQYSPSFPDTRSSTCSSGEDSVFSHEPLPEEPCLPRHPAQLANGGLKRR

[12] = biological target: T1, Serine/threonine-protein kinase PLK4 (Homo sapiens) (UniProt O00444); assay: Inhibition of PLK4 at 1 uM
T1 sequence (whole entry): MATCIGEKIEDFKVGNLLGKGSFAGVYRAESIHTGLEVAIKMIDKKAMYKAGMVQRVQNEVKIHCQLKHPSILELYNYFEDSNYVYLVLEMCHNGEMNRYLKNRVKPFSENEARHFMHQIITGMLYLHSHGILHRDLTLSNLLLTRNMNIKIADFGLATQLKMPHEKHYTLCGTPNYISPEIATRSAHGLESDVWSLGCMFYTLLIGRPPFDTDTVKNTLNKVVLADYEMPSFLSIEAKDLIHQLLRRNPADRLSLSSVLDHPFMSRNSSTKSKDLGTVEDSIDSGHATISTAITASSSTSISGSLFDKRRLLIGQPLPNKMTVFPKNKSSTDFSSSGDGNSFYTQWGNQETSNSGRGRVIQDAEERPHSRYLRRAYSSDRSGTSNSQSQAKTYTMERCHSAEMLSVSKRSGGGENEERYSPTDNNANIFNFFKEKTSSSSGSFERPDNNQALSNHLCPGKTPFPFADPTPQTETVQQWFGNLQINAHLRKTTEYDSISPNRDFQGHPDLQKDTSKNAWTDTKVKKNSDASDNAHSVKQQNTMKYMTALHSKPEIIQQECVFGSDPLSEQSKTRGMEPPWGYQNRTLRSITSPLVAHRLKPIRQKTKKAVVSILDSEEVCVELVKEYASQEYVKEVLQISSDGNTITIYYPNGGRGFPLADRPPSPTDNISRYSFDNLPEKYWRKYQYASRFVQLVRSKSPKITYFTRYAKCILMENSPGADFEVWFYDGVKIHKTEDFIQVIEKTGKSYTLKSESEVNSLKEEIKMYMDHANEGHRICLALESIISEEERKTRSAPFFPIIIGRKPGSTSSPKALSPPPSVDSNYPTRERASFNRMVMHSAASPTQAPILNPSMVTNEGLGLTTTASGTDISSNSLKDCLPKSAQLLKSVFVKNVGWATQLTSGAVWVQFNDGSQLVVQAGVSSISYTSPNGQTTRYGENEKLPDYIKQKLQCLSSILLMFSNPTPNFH

[13] = biological target: T2, Serine/threonine-protein kinase Sgk3 (Homo sapiens) (UniProt Q96BR1); assay: Inhibition of SGK3 at 1 uM
T2 sequence (whole entry): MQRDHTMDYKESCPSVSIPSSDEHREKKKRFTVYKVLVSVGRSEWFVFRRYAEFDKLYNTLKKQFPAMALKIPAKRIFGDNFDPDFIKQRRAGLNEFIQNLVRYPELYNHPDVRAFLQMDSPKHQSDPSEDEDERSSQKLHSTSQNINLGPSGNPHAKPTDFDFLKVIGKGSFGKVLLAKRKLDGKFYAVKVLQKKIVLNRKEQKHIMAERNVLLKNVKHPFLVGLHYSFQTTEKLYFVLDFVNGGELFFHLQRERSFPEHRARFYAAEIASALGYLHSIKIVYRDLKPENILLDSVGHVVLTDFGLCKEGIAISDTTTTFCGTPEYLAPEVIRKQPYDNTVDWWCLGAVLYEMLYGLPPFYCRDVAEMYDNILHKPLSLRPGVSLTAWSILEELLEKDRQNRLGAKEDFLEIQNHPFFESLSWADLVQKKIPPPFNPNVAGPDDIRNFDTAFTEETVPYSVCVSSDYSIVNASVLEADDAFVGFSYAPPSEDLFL

[14] = biological target: Tyrosine-protein kinase Fyn (Homo sapiens) (UniProt P06241); assay: Inhibition of FYN at 1 uM
[15] = […] in human MDA231 cells assessed as inhibition of cell migration at 10 uM after 12 to 24 hrs by wound healing migration assay relative to control; format: functional; settings: MDA-MB-231
How it was run: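 MDA-231 cells grown on coverslips for 24 h, wounded by scraping with a micropipette tip, washed, then incubated in fresh medium at 37 °C with or without compound (10 μM final). Wound areas photographed at 12 and 24 h, remaining area measured, DMSO control set to 0% inhibition. Mean ± SD of five independent experiments.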

[16] = biological target: T3, Mitogen-activated protein kinase 12 (Homo sapiens) (UniProt P53778); assay: Inhibition of p38-gamma at 1 uM
T3 sequence (whole entry): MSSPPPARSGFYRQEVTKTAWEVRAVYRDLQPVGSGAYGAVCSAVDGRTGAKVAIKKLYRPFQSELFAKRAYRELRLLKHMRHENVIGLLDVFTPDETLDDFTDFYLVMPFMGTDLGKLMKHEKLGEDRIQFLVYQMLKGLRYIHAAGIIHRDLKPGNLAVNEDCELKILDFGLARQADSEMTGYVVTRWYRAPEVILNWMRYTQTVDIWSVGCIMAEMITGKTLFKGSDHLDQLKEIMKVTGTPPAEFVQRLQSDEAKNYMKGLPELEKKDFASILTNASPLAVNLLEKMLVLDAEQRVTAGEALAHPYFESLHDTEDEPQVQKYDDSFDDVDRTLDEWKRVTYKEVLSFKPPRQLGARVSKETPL

Epithelial discoidin domain-containing receptor 1 (Homo sapiens), sequence (Q08345 whole entry, the tested form may be a part): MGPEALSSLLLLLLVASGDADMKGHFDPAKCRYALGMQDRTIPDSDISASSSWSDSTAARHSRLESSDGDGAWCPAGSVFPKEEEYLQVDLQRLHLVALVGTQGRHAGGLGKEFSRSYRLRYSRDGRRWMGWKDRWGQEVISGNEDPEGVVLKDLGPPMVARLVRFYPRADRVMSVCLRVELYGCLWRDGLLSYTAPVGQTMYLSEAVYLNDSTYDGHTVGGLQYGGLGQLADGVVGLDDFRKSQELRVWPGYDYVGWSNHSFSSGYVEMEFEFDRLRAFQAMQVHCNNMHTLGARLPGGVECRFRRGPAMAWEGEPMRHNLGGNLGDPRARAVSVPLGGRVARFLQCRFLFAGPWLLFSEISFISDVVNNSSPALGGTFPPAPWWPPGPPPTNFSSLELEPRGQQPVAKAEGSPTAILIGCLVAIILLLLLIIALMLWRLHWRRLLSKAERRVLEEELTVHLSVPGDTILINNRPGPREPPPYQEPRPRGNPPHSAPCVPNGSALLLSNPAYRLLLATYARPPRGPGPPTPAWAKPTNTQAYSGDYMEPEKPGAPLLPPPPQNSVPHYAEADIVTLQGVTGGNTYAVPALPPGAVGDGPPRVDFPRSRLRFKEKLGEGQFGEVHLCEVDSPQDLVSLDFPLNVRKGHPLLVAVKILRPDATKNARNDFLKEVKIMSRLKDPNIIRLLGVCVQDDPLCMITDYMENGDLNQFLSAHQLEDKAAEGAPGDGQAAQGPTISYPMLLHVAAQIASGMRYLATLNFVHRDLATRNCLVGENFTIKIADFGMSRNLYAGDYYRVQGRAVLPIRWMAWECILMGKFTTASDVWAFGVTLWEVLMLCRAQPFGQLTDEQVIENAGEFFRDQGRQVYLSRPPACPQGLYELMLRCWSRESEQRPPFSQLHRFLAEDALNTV

Compound: O=C(CCCn1[se]c2ccccc2c1=O)N[C@@H]1O[C@H](CO)[C@@H](O)[C@H](O)[C@H]1O
- inhibition [1]: 0%
- inhibition [2]: 0%
- inhibition [3]: 0%
- inhibition [4]: 0%
- inhibition [5]: 0%
- Activity [6]: 50%
- IC50 [7]: 20.4 µM
- inhibition [8]: 0%
- inhibition [9]: 0%
- inhibition [10]: 0%
- inhibition [11]: 0%
- inhibition [12]: 0%
- inhibition [13]: 0%
- inhibition [14]: 0%
- inhibition at 10 µM [15]: 50%
- inhibition [16]: 0%

Compound: O=c1c2ccccc2[se]n1-c1ccccc1 [EBSELEN]
- inhibition [1]: 0%
- inhibition [2]: 0%
- inhibition [3]: 0%
- inhibition [4]: 0%
- inhibition [5]: 0%
- IC50 [7]: 42.3 µM
- inhibition [8]: 0%
- inhibition [9]: 0%
- inhibition [10]: 0%
- inhibition [11]: 0%
- inhibition [12]: 0%
- inhibition [13]: 0%
- inhibition [14]: 0%
- inhibition [16]: 0%

Compound: CC(=O)OC[C@H]1O[C@@H](NC(=O)CCCn2[se]c3ccccc3c2=O)[C@H](OC(C)=O)[C@@H](OC(C)=O)[C@@H]1OC(C)=O
- inhibition [1]: 0%
- inhibition [2]: 0%
- inhibition [3]: 0%
- inhibition [4]: 0%
- inhibition [5]: 0%
- Activity [6]: 50%
- IC50 [7]: 18.9 µM
- inhibition [8]: 0%
- inhibition [9]: 0%
- inhibition [10]: 0%
- inhibition [11]: 0%
- inhibition [12]: 0%
- inhibition [13]: 0%
- inhibition [14]: 0%
- inhibition at 10 µM [15]: 50%
- inhibition [16]: 0%

Compound: CC(=O)OC[C@H]1O[C@@H](O[C@H]2[C@H](OC(C)=O)[C@@H](OC(C)=O)[C@H](n3[se]c4ccccc4c3=O)O[C@@H]2COC(C)=O)[C@H](OC(C)=O)[C@@H](OC(C)=O)[C@H]1OC(C)=O
- inhibition [1]: 0%
- inhibition [2]: 0%
- inhibition [3]: 0%
- inhibition [4]: 0%
- inhibition [5]: 0%
- Activity [6]: 50%
- inhibition [8]: 0%
- inhibition [9]: 0%
- inhibition [10]: 0%
- inhibition [11]: 0%
- inhibition [12]: 0%
- inhibition [13]: 0%
- inhibition [14]: 0%
- inhibition at 10 µM [15]: 50%
- inhibition [16]: 0%
